From ChEMBL document CHEMBL1139157, “2,5-Disubstituted pyridines: the discovery of a novel series of 5-HT2A ligands” (Bioorg Med Chem Lett, 2007)

Experiments:
[1] = target: 5-hydroxytryptamine receptor 2A (Homo sapiens, UniProt P28223); test: Displacement of [3H]ketanserin from human 5HT2A receptor expressed in CHO cells; type: cell-based
[2] = target: T1, 5-hydroxytryptamine receptor 2C (Homo sapiens, UniProt P28335); test: Displacement of [3H][…] from human 5HT2C receptor expressed in CHO cells; type: cell-based
T1 sequence (P28335 whole entry): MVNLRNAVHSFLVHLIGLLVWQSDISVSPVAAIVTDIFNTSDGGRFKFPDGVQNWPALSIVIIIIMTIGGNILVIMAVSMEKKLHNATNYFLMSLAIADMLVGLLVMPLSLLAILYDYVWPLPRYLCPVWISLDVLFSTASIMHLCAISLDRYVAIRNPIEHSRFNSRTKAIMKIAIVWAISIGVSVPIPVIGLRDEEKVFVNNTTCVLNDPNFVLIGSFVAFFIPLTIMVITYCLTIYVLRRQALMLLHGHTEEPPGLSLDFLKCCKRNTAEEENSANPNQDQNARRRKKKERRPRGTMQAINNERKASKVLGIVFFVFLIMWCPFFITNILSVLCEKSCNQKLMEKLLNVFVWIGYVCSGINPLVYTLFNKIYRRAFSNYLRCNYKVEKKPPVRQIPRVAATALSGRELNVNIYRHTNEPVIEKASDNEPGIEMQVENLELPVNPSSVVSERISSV

[3] = target: Serotonin 2 receptors; 5-HT2a & 5-HT2c (Homo sapiens) (UniProt P28223+P28335); test: Selectivity for human 5HT2A receptor over human 5HT2C receptor
D(2) dopamine receptor = D(2) dopamine receptor (Homo sapiens, UniProt P14416); test: Displacement of [3H]spiperone from human dopamine D2 receptor expressed in CHO cells; type: cell-based
[4] = target: Voltage-gated inwardly rectifying potassium channel KCNH2 (Homo sapiens, UniProt Q12809); test: Displacement of [3H]dofetilide from hERG expressed in HEK cells; type: cell-based, HEK293
[5] = Drug level in rat brain at 5 mg/kg, po after 1 hr; type: ADME, organism-based; design: dose 5 mg/kg, route oral; details: read-out: Drug uptake
Procedure, shortened: (§1)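 Rats given 5 mg/kg po, with a radiolabeled selective 5-HT2A ligand co-administered; drug concentrations in plasma and brain measured at 1 h after dosing.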

Rattus norvegicus = test: Receptor occupancy ex vivo by displacement of tritiated radioligand from 5HT2A receptor in rat at 5 mg/kg, po; type: functional
Procedure, shortened: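 Rats dosed 5 mg/kg po; [3H] selective 5-HT2A radioligand (6 lCi) given by tail vein injection. Read at 1 h. Occupancy (%) = 100 − [100·(compound counts/vehicle counts)], with vehicle counts taken as total binding.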

[6] = Drug level in rat plasma at 5 mg/kg, po after 1 hr; type: ADME, organism-based; design: dose 5 mg/kg, route oral; procedure, shortened: as §1

Sequence of Serotonin 2 receptors; 5-HT2a & 5-HT2c (Homo sapiens) (P28223 whole entry, looked up, one chain of several): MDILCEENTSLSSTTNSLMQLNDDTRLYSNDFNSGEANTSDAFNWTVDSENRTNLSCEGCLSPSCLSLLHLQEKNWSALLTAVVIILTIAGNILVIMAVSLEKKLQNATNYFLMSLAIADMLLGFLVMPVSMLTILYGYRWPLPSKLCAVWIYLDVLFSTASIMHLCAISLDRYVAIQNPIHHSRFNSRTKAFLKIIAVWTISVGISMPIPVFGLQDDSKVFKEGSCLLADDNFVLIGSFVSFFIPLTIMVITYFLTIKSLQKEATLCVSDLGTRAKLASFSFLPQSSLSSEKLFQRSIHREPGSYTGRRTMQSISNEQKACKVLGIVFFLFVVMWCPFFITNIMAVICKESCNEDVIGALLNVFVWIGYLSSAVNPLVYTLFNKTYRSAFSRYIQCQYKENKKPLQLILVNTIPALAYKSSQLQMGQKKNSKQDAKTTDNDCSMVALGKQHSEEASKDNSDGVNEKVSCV
Sequence of 5-hydroxytryptamine receptor 2A (P28223 whole entry): as the sequence (P28223 whole entry, looked up, one chain of several) above
Sequence of Voltage-gated inwardly rectifying potassium channel KCNH2 (Q12809 whole entry): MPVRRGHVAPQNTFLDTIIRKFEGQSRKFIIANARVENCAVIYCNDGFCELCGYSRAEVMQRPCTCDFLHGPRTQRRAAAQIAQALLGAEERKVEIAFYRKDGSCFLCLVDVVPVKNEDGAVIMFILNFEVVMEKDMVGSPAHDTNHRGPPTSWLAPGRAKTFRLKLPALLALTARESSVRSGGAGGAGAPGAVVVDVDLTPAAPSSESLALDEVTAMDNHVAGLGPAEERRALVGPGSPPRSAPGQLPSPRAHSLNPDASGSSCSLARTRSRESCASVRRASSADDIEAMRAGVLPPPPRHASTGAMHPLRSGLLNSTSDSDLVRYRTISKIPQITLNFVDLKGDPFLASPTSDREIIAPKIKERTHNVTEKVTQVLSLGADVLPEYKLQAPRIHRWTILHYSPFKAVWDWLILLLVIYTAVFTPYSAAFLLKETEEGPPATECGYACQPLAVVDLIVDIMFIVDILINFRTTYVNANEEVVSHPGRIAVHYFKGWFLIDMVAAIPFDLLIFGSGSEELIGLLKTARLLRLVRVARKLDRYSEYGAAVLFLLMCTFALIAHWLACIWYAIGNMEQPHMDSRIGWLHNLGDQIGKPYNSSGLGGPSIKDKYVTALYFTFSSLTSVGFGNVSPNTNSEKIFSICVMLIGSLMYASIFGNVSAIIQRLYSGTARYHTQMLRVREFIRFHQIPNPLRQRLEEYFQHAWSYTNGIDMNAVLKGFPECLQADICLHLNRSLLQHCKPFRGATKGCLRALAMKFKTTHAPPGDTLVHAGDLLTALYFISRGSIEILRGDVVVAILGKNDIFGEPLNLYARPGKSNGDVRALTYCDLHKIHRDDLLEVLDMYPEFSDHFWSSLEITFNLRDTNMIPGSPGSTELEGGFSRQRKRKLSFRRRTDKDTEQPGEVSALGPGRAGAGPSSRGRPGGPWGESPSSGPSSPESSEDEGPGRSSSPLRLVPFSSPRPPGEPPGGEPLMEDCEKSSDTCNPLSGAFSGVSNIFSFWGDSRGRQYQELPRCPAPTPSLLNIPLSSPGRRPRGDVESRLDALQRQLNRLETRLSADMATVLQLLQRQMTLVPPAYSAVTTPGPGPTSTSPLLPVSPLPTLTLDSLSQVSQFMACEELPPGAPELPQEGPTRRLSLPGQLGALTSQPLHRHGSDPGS
Sequence of D(2) dopamine receptor (P14416 whole entry): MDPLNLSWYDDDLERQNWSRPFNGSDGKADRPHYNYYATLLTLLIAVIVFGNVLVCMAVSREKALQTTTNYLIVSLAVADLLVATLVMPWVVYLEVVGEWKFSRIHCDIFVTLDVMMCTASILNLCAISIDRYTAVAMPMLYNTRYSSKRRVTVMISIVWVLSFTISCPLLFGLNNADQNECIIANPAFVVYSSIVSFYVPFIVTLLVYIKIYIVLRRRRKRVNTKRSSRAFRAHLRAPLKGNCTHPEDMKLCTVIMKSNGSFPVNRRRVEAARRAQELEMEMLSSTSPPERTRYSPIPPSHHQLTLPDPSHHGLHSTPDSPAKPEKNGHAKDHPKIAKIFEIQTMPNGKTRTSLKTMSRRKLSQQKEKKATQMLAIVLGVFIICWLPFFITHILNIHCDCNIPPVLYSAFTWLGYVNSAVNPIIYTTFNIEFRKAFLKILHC

| Ki [1] [µM] | Ki [2] [µM] | Ratio Ki [3] | Ki (D(2) dopamine receptor) [µM] | concentration at 1 h [5] [nM] | concentration at 1 h [6] [nM] | Ki (D(2) dopamine receptor; cho) [µM] | Structure (SMILES) | Ki [4] [µM] | Activity (Rattus norvegicus) [%] |
| --- | --- | --- | --- | --- | --- | --- | --- | --- | --- |
| 0.0099 | 0.019 | 2.1 | > 2 | – | – | – | N#Cc1cc(F)ccc1/C=C/c1ccc(S(=O)(=O)c2ccccc2F)cn1 | 1.5 | – |
| 0.0007 | 0.025 | – | > 2 | – | – | – | [O-][S+](c1ccccc1)c1ccc(/C=C/c2ccc(F)cc2F)nc1 (single isomer, unassigned; form 2) [listing 1 of 2 here] | 6.5 | – |
| 0.019 | > 4 | > 210 | > 1 | – | – | – | O=S(=O)(c1ccc(F)cc1)c1ccc(CCc2ccc(F)cc2)cn1 | 6.9 | – |
| 0.0036 | 0.81 | 220 | > 2 | – | – | – | O=S(=O)(c1ccc(/C=C/c2ccccc2O)nc1)c1ccccc1F | 1.4 | – |
| 0.0035 | 0.043 | – | > 2 | – | – | – | [O-][S+](c1ccc(/C=C/c2ccc(F)cc2F)nc1)c1ccccc1F (configuration not stated) | – | – |
| 0.00086 | > 4 | – | > 2 | 180 | 80 | – | O=S(=O)(c1ccccc1)c1ccc(/C=C/c2ccc(F)cc2F)nc1 | – | 45 |
| 0.15 | > 4 | > 27 | > 2 | – | – | – | O=S(=O)(c1ccc(/C=C/c2cccc(F)c2)nc1)c1ccccc1F | > 9 | – |
| 0.0082 | 0.22 | 27 | > 2 | – | – | – | Cc1cc(F)ccc1/C=C/c1ccc(S(=O)(=O)c2ccccc2F)cn1 | 5 | – |
| 0.023 | 2.7 | – | > 1 | – | – | – | O=S(=O)(c1ccc(F)cc1)c1ccc(CCc2ccc(F)cc2)nc1 | – | – |
| 0.0077 | 0.2 | 26 | > 2 | – | – | – | [O-][S+](c1ccccc1)c1ccc(/C=C/c2ccc(F)cc2)nc1 (configuration not stated) | 3.9 | – |
| 0.79 | > 4 | > 5 | > 2 | – | – | – | O=S(=O)(c1ccc(/C=C/c2ccncc2)nc1)c1ccccc1F | 4.2 | – |
| 0.0046 | 0.16 | 35 | > 2 | – | – | – | [O-][S+](c1ccc(/C=C/c2ccc(F)cc2)nc1)c1ccccc1F (configuration not stated) | 2.9 | – |
| 0.0096 | > 4 | > 420 | > 1 | – | – | – | O=S(=O)(c1ccc(/C=C/c2ccc(F)cc2)nc1)c1cccc(F)c1 | > 9 | – |
| 0.00019 | 0.58 | 3000 | > 2 | – | – | – | O=S(=O)(c1ccc(/C=C/c2ccc(F)cc2O)nc1)c1ccccc1F | 2.1 | – |
| 0.00079 | 0.03 | – | – | 1070 | 230 | > 2 | [O-][S+](c1ccccc1)c1ccc(/C=C/c2ccc(F)cc2F)nc1 (stereo in doubt; 30) [listing 1 of 2 here] | 2.8 | 90 |
| 0.028 | > 4 | > 140 | > 1 | – | – | – | O=S(=O)(c1ccc(F)cc1)c1ccc(/C=C/c2ccc(F)cc2)cn1 | 3.3 | – |
| 0.0074 | > 4 | > 540 | > 1 | – | – | – | O=S(=O)(c1ccccc1)c1ccc(/C=C/c2ccc(F)cc2)nc1 | > 9 | – |
| 0.0054 | > 4 | > 740 | > 1 | – | – | – | O=S(=O)(c1ccc(/C=C/c2ccc(F)cc2)nc1)c1ccccc1F | > 9 | – |
| 0.0026 | 0.41 | 160 | > 1 | – | – | – | O=S(=O)(c1ccc(/C=C/c2ccc(F)cc2F)nc1)c1ccccc1F | > 9 | – |
| 0.03 | 2.4 | – | – | – | – | > 2 | [O-][S+](c1ccccc1)c1ccc(/C=C/c2ccc(F)cc2F)nc1 (single isomer, unassigned; form 1) [listing 1 of 2 here] | 4.2 | – |
| 0.017 | > 4 | – | > 1 | – | – | – | O=S(=O)(c1ccc(F)cc1)c1ccc(/C=C/c2ccc(F)cc2)nc1 | – | – |
| – | – | 36 | – | – | – | – | [O-][S+](c1ccccc1)c1ccc(/C=C/c2ccc(F)cc2F)nc1 (single isomer, unassigned; form 2) [listing 2 of 2 here] | – | – |
| – | – | 38 | – | – | – | – | [O-][S+](c1ccccc1)c1ccc(/C=C/c2ccc(F)cc2F)nc1 (stereo in doubt; 30) [listing 2 of 2 here] | – | – |
| 0.0018 | 0.064 | 36 | > 2 | – | – | – | O=S(=O)(c1ccc(/C=C/c2ccc(F)cc2Cl)nc1)c1ccccc1F | 4.8 | – |
| – | – | 80 | – | – | – | – | [O-][S+](c1ccccc1)c1ccc(/C=C/c2ccc(F)cc2F)nc1 (single isomer, unassigned; form 1) [listing 2 of 2 here] | – | – |
| 0.0026 | > 4 | > 1500 | > 2 | – | – | – | O=S(=O)(c1ccc(/C=C/c2ccccc2F)nc1)c1ccccc1F | > 9 | – |
| 0.065 | – | – | > 2 | – | – | – | COc1cc(F)ccc1/C=C/c1ccc(S(=O)(=O)c2ccccc2F)cn1 | – | – |

| Structure (SMILES) | Ki [1] [µM] | Ki [2] [µM] | Ratio Ki [3] | Ki (D(2) dopamine receptor) [µM] | concentration at 1 h [5] [nM] | concentration at 1 h [6] [nM] | Ki (D(2) dopamine receptor; cho) [µM] | Ki [4] [µM] | Activity (Rattus norvegicus) [%] |
| --- | --- | --- | --- | --- | --- | --- | --- | --- | --- |
| O=S(=O)(c1ccc(F)cc1)C1(F)CCN(CCc2ccc(F)cc2F)CC1 | – | – | 460 | – | – | – | – | 5.6 | – |
